Test results as given in publication PMC5992689 (Molecular Therapy. Nucleic Acids, 2018).

Assays:
[1] = system: CD86 (M1)-positive primary microglia; assay: CD86 immunocytochemistry of peptide-labeled microglia; type: cell-based, C57BL/6 mice; details: FITC-labeled peptide 1 μg/mL, 24 hr; n = 6 wells
Outline: (§1)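 Primary C57BL/6 microglia were isolated from 14-day mixed glial culture and incubated 24 hr with FITC-peptide at 1 μg/mL. They were then fixed in 4% PFA and immunostained for CD86 (M1) or CD206 (M2) with Alexa Fluor 555 secondaries. Marker-positive cells were counted by confocal microscopy as a percentage of FITC-positive microglia across six independent wells, with >1,000 cells in total and triplicate experiments.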

[2] = system: CD206 (M2)-positive primary microglia; assay: CD206 immunocytochemistry of peptide-labeled microglia; type: cell-based, C57BL/6 mice; details: FITC-labeled peptide 1 μg/mL, 24 hr; n = 6 wells
Outline: as §1

NSC-34 cells (neuron) = assay: Binding of FITC-labeled peptides to neuronal cells; type: cell-based; details: FITC-labeled peptide 1 μg/mL, 24 hr, MAP2 immunostaining
Outline: (§2)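 Cells were exposed to FITC-labelled peptide at 1 μg/mL in culture medium for 24 hr, fixed in 4% PFA and immunostained for MAP2 (NSC-34, maintained in DMEM/F12 with 10% FCS), GFAP (primary astrocytes) or Iba1 (primary microglia). Primary cultures came from C57BL/6 pups 1–2 days postpartum. FITC-positive marker cells were counted by confocal microscopy in six independent wells and averaged as a percentage; experiments were run in triplicate.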

[3] = system: primary cultured astrocytes; assay: Binding of FITC-labeled peptides to cultured astrocytes; type: cell-based, C57BL/6 mice; details: FITC-labeled peptide 1 μg/mL, 24 hr, GFAP immunostaining
Outline: as §2

[4] = system: primary cultured microglia; assay: Binding of FITC-labeled peptides to cultured microglia; type: cell-based, C57BL/6 mice; details: FITC-labeled peptide 1 μg/mL, 24 hr; for FITC labeling of primary cultured microglia (in words): Iba1 immunostaining; for percentage of FITC-positive microglia in all Iba1-positive cells: n = 6 wells
Outline: as §2

[5] = system: spinal cord astrocytes (GFAP) and microglia (Iba1); type: in vivo, C57BL/6 mice; details: 3 μg FITC-labeled peptide, intrathecal, 3 hr; MG1 compared with MG2
KT-5 cells (astrocytes) = assay: Phage display panning; type: binding; details: 48 of the 58 phage plaques, astrocytes (KT-5)
Outline: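 A CX7C M13 library in Tris-buffered saline (pH 7.5) was given via tail vein to C57BL/6 mice. After 5 min, blood was removed transcardially, and spinal cords were homogenised in DMEM with protease inhibitor. Phage were titrated as plaques in E. coli ER2738, amplified and re-injected for three rounds. Three 5-min in vitro panning cycles on KT-5 cells followed, and pIII inserts of 50–58 phages were sequenced.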

FITC labeling of primary cultured astrocytes (in words) [3] | Substance | percentage of CD86-positive cells in the microglia labeled with the peptide [1] [%] | percentage of CD206-positive cells in the microglia labeled with the peptide [2] [%] | FITC labeling of NSC-34 cells (in words) (NSC-34 cells (neuron)) | FITC labeling of primary cultured microglia (in words) [4] | percentage of FITC-positive microglia in all Iba1-positive cells [4] | accumulation of peptide in the spinal cord tissues [5] | frequency of phage plaques (KT-5 cells (astrocytes)) [%]
not observed | C-HHSSSAR-C [MG1] | 40 | 26 | not observed | mainly present in Iba1-positive microglia | approximately 60% | greater accumulation of MG1 peptides than of MG2 peptides | –
only observed in astrocytes | C-LNSSQPS-C [AS1] | – | – | not with MAP2 staining in neurons or Iba1 staining in microglia | not with MAP2 staining in neurons or Iba1 staining in microglia | – | – | 83
not in the NSC-34 cells or astrocytes | C-NTGSPYE-C [MG2] | 27 | 47 | not in the NSC-34 cells or astrocytes | observed only in the primary cultured microglia | approximately 40% | – | –
